Test [1] is described as follows: Antiplatelet aggregation activity against 100 uM arachidonic acid-induced rabbit platelet assessed as platelet aggregation at 100 uM relative to control. Type of test: functional, Oryctolagus cuniculus. The method, boiled down: (§1)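 Platelets were preincubated with test sample or vehicle (0.5% DMSO) at 37 °C for 1 min. Aggregation was then triggered with arachidonic acid (100 µM), collagen (10 µg/mL), thrombin (0.1 U/mL) or PAF (2 ng/mL). Results are given as percent aggregation, mean ± SD, with significance at p < 0.05 and p < 0.01.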

A short description of test [2]: Antiplatelet aggregation activity against 2 ng/mL platelet activating factor-induced rabbit platelet assessed as platelet aggregation at 100 uM relative to control. The format is functional, Oryctolagus cuniculus. The method, boiled down:
as §1

For test [3], the system named is Platelet. As to the kind of experiment: Stimulation of rabbit platelet aggregation at 30.9 +/- 6.0 ug/mL. Type of test: functional, cell-based. The note with it: Oryctolagus cuniculus.
Test [4] in a line: Antiplatelet aggregation activity against 0.1 U/mL thrombin-induced rabbit platelet assessed as platelet aggregation at 100 uM relative to control. Type of test: functional, Oryctolagus cuniculus. Summed up:
as §1

Test [5] is described as follows: Antiplatelet aggregation activity against 10 ug/mL collagen-induced rabbit platelet assessed as platelet aggregation at 100 uM relative to control. Type of test: functional, Oryctolagus cuniculus. Summed up: as §1
Test [6] is described as follows: Antiplatelet aggregation activity against 10 ug/mL collagen-induced rabbit platelet assessed as platelet aggregation at 150 uM relative to control. The format is functional, Oryctolagus cuniculus. Summed up:
as §1

A short description of test [7]: Antiplatelet aggregation activity against 0.1 U/mL thrombin-induced rabbit platelet assessed as platelet aggregation at 150 uM relative to control. The format is functional, Oryctolagus cuniculus. Summed up:
as §1

The nature of test [8]: Antiplatelet aggregation activity against 2 ng/mL platelet activating factor-induced rabbit platelet assessed as platelet aggregation at 150 uM relative to control. The format is functional, Oryctolagus cuniculus. The method, boiled down: as §1
Test [9] can be described thus: Antiplatelet aggregation activity against 100 uM arachidonic acid-induced rabbit platelet assessed as platelet aggregation at 150 uM relative to control. The format is functional, Oryctolagus cuniculus. The method, boiled down:
as §1

Test [10] concerns Platelet. The experiment in a line: Stimulation of rabbit platelet aggregation at 28.4 +/- 4.8 ug/mL. The format is functional, cell-based. As to conditions: Oryctolagus cuniculus.

Active and inactive are the calls of the source. No cut-off for these calls is given here.

Drawing on ChEMBL document CHEMBL1150632, “Triterpenoids from Rubia yunnanensis” (2002), this text covers Activity for three compounds.

As to `CC(C)[C@@H]1C[C@@H](O)[C@H]2[C@@]1(CO)CC[C@@]1(C)[C@H]3C(=CC[C@]21C)[C@@]1(C)CC[C@H](O)C(C)(C)[C@@H]1C[C@@H]3O` [RUBIARBONOL A], the Activity is 83.8% in test [1], 91.3% in [2], 90.7% in test [4] and 89.6% in test [5]. Moreover, the result in [3] was Active.

On to `CC(C)[C@@H]1C[C@@H](O)[C@H]2[C@@]1(C)CC[C@@]1(C)[C@H]3C(=CC[C@]21C)[C@@]1(C)CC[C@H](O)C(C)(C)[C@@H]1C[C@@H]3O` [RUBIARBONOL B], for which the Activity amounted to 79.8% in test [6]; 89.6% in test [7]; 90.4% in test [8]; 80.4% in [9]; 82.2% in test [5].

Take `CC(=O)O[C@@H]1C[C@@H](C(C)C)[C@]2(CO)CC[C@@]3(C)[C@H]4C(=CC[C@]3(C)[C@@H]12)[C@@]1(C)CCC(=O)C(C)(C)[C@@H]1C[C@@H]4O` [RUBIARBONONE A]: the Activity stood at 85.4% in [1], 90.3% in test [2], 91.1% in test [4] and 88.1% in [5]. Besides, in test [10], the result was Active.
